Experiment: Toxicity liver stage against HepG2, at 10uM
Format: cell-based
Design: test concentration 10 uM, cell line HepG2-A16-CD81EGFP
Settings: human, HepG2-A16-CD81EGFP cells; read-out: INHIBITION
In short: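 Uninfected HepG2-A16-CD81EGFP cells, 3 × 10^3 per well, 1536-well, plated on prespotted compound at 10 μM final, parasite-free screening media added to match infected plates; puromycin 10 μM positive, DMSO 0.5% negative; run in parallel with 48 h PbLuc assay at 37 °C, 5% CO2; viability by CellTiter-Glo luminescence, normalized to controls.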

SMILES	cytotoxicity at 10 µM [%]
CCC(C)[C@H](N)c1nnc(SCC(=O)Nc2ccc(C)cc2C)o1 (some centres undefined)	-3.32
COc1cccc(CNc2ccc(F)c(Cl)c2)c1O	4.56
O=C(NCC1CCCO1)C1CCN(Cc2nc(C3CC3)no2)CC1 (centres undefined)	1.11
CCC1CCCCCN1C(=O)c1nnc2ccccc2c1N (centres undefined)	7.85
c1ccc(CCCN2CC[C@H](c3nnc(-c4ccccc4)o3)C2)cc1	4.77
CC(=O)c1cc2ncc(C(=O)NC3CC3)cc2[nH]1	-0.0253
CCOCCCNC(=O)c1cn(C(C)(C)C)c2ncccc12	2.05
O=S(=O)(Nc1cnc(N2CCCC2)nc1)c1ccc(OC(F)(F)F)cc1	2.41
O=S(=O)(NCCn1ccc(-c2ccccn2)n1)C1CCCCC1	8.63
O=C(NC1CC1)C1CCCN(c2cc(-n3cncn3)ncn2)C1 (centres undefined)	10.1
CNC(=O)[C@@]12CCC3(CCN(S(C)(=O)=O)CC3)[C@@H]1CN(C(C)=O)C2	-2.07
Cc1ccc(N2CC[C@H]3OCC[C@@]3(C(=O)N3CCCC3)C2)nn1	2.46
CCn1c(SCC(=O)N2CCCC2)nc2cc(C)[nH]c2c1=O	7.44
CC(C)CCn1[nH]c(CNc2ccc(Cl)cc2)nc1=O	1.33
COc1ccc(-c2ccnc3nc(N4CCCC4)[nH]c(=O)c23)cc1OC	9.29
O=C1CSC(c2ccncc2)c2c[nH]nc2N1 (centres undefined)	13
O=C(Cn1cnc(-c2ccccc2)cc1=O)Nc1ccncc1	3.48
Fc1cccc(CN2CCC[C@@H](Cn3nnc(-c4ccccn4)n3)C2)c1	3.33
CC(C)N1CCCCC1c1cncc(Cl)n1 (centres undefined)	8.41
COCCOCC(=O)N1C[C@@H]2CC[C@H](Oc3ccccc3Cl)[C@@H]2C1	-10.9
O=C(C1CCOc2ccccc21)N1CCOc2ccc(F)cc21 (centres undefined)	-7.54
CC(C)n1nnnc1-c1ccc(NC(=O)CCC(F)(F)F)cc1F	-2.5

SMILES	cytotoxicity at 10 µM [%]
CNS(=O)(=O)CCCNC(C)(C)c1nc(C)cs1	11.1
Cc1cc(NC(=O)CCCn2ccnc2C)nc(C(C)C)n1	-5.73
Cc1cc(Nc2ccc3c(c2)CC(=O)N3)nc(C2CC2)n1	0.658
CCc1n[nH]c(C2CN(C(=O)COCC(F)(F)F)CCO2)n1 (centres undefined)	-3.48
CN(Cc1ccc(Br)o1)C(=O)Nc1cccnc1	-7.91
O=C(NCc1ccccc1CN1CCC(O)CC1)Nc1ccccc1	7.77
O=C(NCc1ccc(F)cc1)NCC1(N2CCOCC2)CCSC1 (centres undefined)	1.84
Cc1ccc(CN(C)C(=O)CN2CCCCC2Cn2cncn2)o1 (centres undefined)	0.508
CS(=O)(=O)CCNC1CCCN(Cc2noc(C3CC3)n2)C1 (centres undefined)	-1.38
Cc1ccc(CNc2ccccc2-n2ccc(C)n2)nc1	5.7
CC(O)CN1CCN(C(=O)c2cnc(OC(C)C)c(Cl)c2)CC1 (centres undefined)	-19.5
NC(=O)NC(=O)CCN1CCC(C(=O)c2cc(F)ccc2F)CC1	9.69
CN(Cc1ccsc1)C(=O)Cn1c(CS(C)(=O)=O)nc2ccccc21	6.96
CC1COc2ccccc2N1C(=O)c1ccc(=O)n(C)c1 (centres undefined)	-3.42
OC1CCN(c2cnnc3ccccc23)CC1	-0.561
CSCCC(NC(=O)c1ccc2ccccc2n1)C(=O)NC(C)C (centres undefined)	9.3
Cc1cc(CN(C)C(=O)CN2CCCC2=O)no1	3.05
O=C1CN(c2ccc(CNc3cncc(-n4cccn4)n3)cc2)CCN1	-13.3
CC(C)CCN1CCN(Cc2nc(C3CC3)no2)CC1	-8.77
COc1ccc(CS(=O)(=O)CC(=O)NCc2ccccc2F)cc1F	3.33
NC(=O)c1nc2c(s1)CCN(C(=O)Nc1ccccc1)CC2	12.5
O=C([C@@H]1CCCO1)N1CCOCC2(CCN(Cc3cccnc3)C2)C1 (some centres undefined)	-108

SMILES	cytotoxicity at 10 µM [%]
CN1CCN(Cc2cnc3n2CCN(C(=O)c2ccccn2)C3)CC1	-88.7
O=C(C1CCOCC1)N1CCN(CC2CC2)c2ncccc2C1	-107
Cc1ccc2c(n1)N(CCN(C)C)CCN(C(=O)c1ccsc1)C2	-57.3
O=C(c1ccccn1)N1CCC2(CC1)CN(c1cncnc1)C(=O)CO2	-67
Cc1ccc(CN2CCN(C)c3ncccc3C2)o1	-79.6
COCC(=O)N1C[C@@H]2OCCN(Cc3c(C)noc3C)[C@@H]2C1	-0.722
COc1ccc(C(=O)N2CCC(Oc3cccc(C)c3)(C(=O)O)CC2)o1	9.24
Cc1cc(C)c2c(N3CCN(CCN4CCOCC4)CC3)ncnc2n1	3.04
COCCN(C)C(C(=O)O)c1ccc2ccccc2c1 (centres undefined)	3.54
FC(F)(F)c1ccnc(N2CCCC(N3CCOCC3)C2)c1 (centres undefined)	-24.7
COCC(=O)NCc1cc2n(n1)CCCN(CCCC1CCCC1)C2	-5.01
CO[C@H]1CN(C(C)C)C[C@@H]1NC(=O)Nc1ccc(C(F)(F)F)cc1	2.05
O=C(CCc1cc2n(n1)CCCNC2)NCCCSC1CCCCC1	-5.52
COc1ccccc1OC1(C(=O)O)CCN(c2ccccn2)CC1	4.52
Fc1ccc(-n2cccn2)c(CN2CCCCC2CCn2ccnc2)c1 (centres undefined)	-11.3
CC(C)c1cc(N2CCC3(CCN(C)C3)C2)ncn1 (centres undefined)	-11.8
Cc1nc(CCNC2CCN(Cc3ccccc3)C2)sc1C (centres undefined)	12.3
COCCn1ccnc1C1CCCN(C(=O)c2cc(F)cc(F)c2)C1 (centres undefined)	8.86
Cc1nc(O)cc(C2CCCN(C(=O)c3cccc(N(C)C)c3)C2)n1 (centres undefined)	-6.47
COc1cccc([C@@H]2CN(C3CSCCSC3)C[C@H]2C(=O)O)c1	2.95
Cc1noc(CC2CCN(Cc3ccc(CCC(C)(C)O)cc3)CC2)n1	-2.18
Cn1cc(CN2CCC(CCC(=O)NCc3ccc(F)cc3)CC2)cn1	-19.5

SMILES	cytotoxicity at 10 µM [%]
Cc1n[nH]c(C)c1CCCN(C)Cc1c[nH]nc1-c1ccc(F)cc1	3.45
Cc1nc(N2CCC3(CCCN(CCO)C3=O)C2)c2sccc2n1 (centres undefined)	-0.456
CCCc1nccn1-c1ccc(C(O)CN2CCOCC2)cc1 (centres undefined)	3.43
CN(C)CC1(O)CCN(C(=O)c2cnc(CN3CCCC3)s2)C1 (centres undefined)	0.245
CN(C)CCCn1ccc(-c2cccc(-c3cncnc3)c2)n1	2.51
CCC(CO)N(Cc1ccccn1)C(=O)c1cccc(C#N)c1 (centres undefined)	-3.67
COc1ccc2c(c1OC)Cc1c-2nc(N)c(C#N)c1C1CCOC1 (centres undefined)	28.6
Cc1nnc(CCNC(=O)C2CC(=O)N(C(C)(C)C)C2)s1 (centres undefined)	-3.27
NC(=O)C1CCCN(Cc2ccc(C(=O)Nc3cnns3)cc2)C1 (centres undefined)	13.7
O=C(NCCc1cnccn1)c1ccc(S(=O)(=O)NC2CCC2)cc1	7.63
COc1ccc(OC)c(C2CCN(C(=O)C3CCS(=O)(=O)CC3)C2)c1 (centres undefined)	1.21
CCn1ccnc1CN(C)C1CCCN(CCc2ccccc2)C1 (centres undefined)	-8.63
COc1ccc(-n2ccc(C(=O)NCCN3CCCCC3)n2)cc1	-2.87
COc1c(CNCC(O)c2ccccc2F)c(C(C)C)nn1C (centres undefined)	-8.91
Cc1ccc(C(O)CNC(=O)NCc2c(C)cc(C)[nH]c2=O)cc1 (centres undefined)	-3.9
CC(C)(C)c1n[nH]c(C2CN(C(=O)C3=COCCC3)CCO2)n1 (centres undefined)	-5.74
O=C(NCCN1CCCS1(=O)=O)c1scnc1Cl	-3.67
Cn1cc(-c2nc(C(=O)N3CCCC3Cn3cccn3)cs2)cn1 (centres undefined)	-9.25
CCCc1n[nH]c(C2CN(C(=O)c3ccc(C)[nH]c3=O)CCO2)n1 (centres undefined)	0.238
CCOc1ccccc1C1=CCN(C(=O)C2CCN(C)C(=O)C2)CC1 (centres undefined)	2.58
Cc1ccccc1C1(CNC(=O)NC(C)c2nncn2C)CC1 (centres undefined)	-5.59
COc1cc(CNCc2ccnc(N3CCOCC3)c2)cc(Cl)c1OC	-8.7

SMILES	cytotoxicity at 10 µM [%]
Cc1c(F)cc(C(=O)O)cc1S(=O)(=O)Nc1ccc2c(c1)OCCO2	-1.45
c1ncn(CC2CCCN2Cc2cn3ccsc3n2)n1 (centres undefined)	-10.1
Cc1cc(C(C)C(=O)N2CCCN(Cc3cscn3)CC2)c(C)o1 (centres undefined)	-1.58
COc1ccc(-c2noc(CN3CCc4cncnc4C3)n2)cc1	-0.215
CC(C)c1ncc2c(n1)CN(Cc1ccc(C(N)=O)cc1)CC2	-14.2
CCCn1nc2c(cc1=O)CN(CC(=O)Nc1ccncc1)CC2	-17.8
CCc1ccsc1C(=O)N1CCN(C(=O)CC(F)(F)F)CC1	-9.88
COc1cc(CN[C@@H]2COC[C@H]2Cc2cc(C)no2)cc(OC)c1	0.975
CN(C)C(=O)CN1CCCC2(CCN(c3ccsc3)C2=O)C1 (centres undefined)	9.88
Cn1nc(C2CCCN(Cc3cc(F)ccc3F)C2)c2nccnc21 (centres undefined)	-12.9
Cc1ccc(CNC2CCc3[nH]c(=O)ccc3C2)cc1C (centres undefined)	0.354
Cc1cccc(CN2C(=O)CC[C@@H]3[C@H]2CCN3Cc2nccn2C)n1	-81.9
Cc1ccc(N2CC[C@H]3C[C@H](C(=O)NCc4ccco4)O[C@@H]3C2)cc1	8.8
CNC(=O)COC1COC2(CCN(Cc3cccnc3OC)CC2)C1 (centres undefined)	7.61
c1cnc(NC[C@H]2OC[C@@H]3CCN(Cc4cccnc4)C[C@@H]32)nc1	-3.12
O=C(N1CCCO1)[C@@]12CCO[C@@H]1CCN(Cc1cccs1)C2	-6.36
COc1cccc(N2CC3(CCN(Cc4nccn4C)C3)CC2=O)c1 (centres undefined)	-83
Cc1cnc(C(=O)N2CC[C@H]3[C@@H]2CCC(=O)N3c2cccnc2)cn1	-81.9
Cc1cnc(N2CC3(CCN(S(=O)(=O)C4CC4)C3)C2)nc1	-109
O=C1CO[C@@H]2CN(Cc3ccncc3)C[C@H]2N1Cc1ccncc1	-85
O=C(Cc1cccnc1)N1C[C@H]2CC[C@@H](C1)N(Cc1ccccc1)C2=O	7.93
